Screening results deposited in PubChem BioAssay by several laboratories.
MT1-MMP act inh = blocks activation of human MT1-MMP; P50281; HT1080 RFP-PRO-GFP cells, GFP/RFP ratio fluorescence, overnight; percent of plate control window, DMSO zero; GFP/RFP ratio change, % at 20 µM; hit rate 0.061% among 360,000;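 active = GFP/RFP ratio change of at least 30% with cell ATP level not reduced by more than half and red fluorescence within 50% of control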
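Test system: HT1080 RFP-PRO-GFP cells; Benchmarks: DMSO and RFP-L50D-GFP cell wells; Timing: cells overnight before dosing, compound overnight, 37 °C, 5% CO2; Compound: one 20 µM compound dose with 1% DMSO; Read-out: GFP/RFP fluorescence ratio.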
PolyA inhibitor = blocks polyadenylation in yeast reporter cells; S. cerevisiae SKY197-pL101 polyadenylation reporter, beta-gal luminescence; efflux-impaired pdr1/pdr3 knockout yeast; score 100 = 6 SD above DMSO; activity score, % at 12 µM; hit rate 0.02% among 300,000;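 active = lowest replicate activity score at least 50, where 100 means six control SD above control mean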;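 note: yeast exposed to compound for 9 h at 30 °C; higher score means more reporter readthrough which indicates perturbed polyadenylation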
DDE Tn7 FP inh = inhibitors of Tn7 peptide binding to human fibrin DD(E); P02675; FP displacement of FITC-Tn7 peptide from fibrin DD(E); 0% = median of compound wells per plate; inhibition, % at 8.3 µM; hit rate 0.13% among 370,000;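 active = inhibition above the mean of compounds falling within the control limits plus 3 SD of them, cut at about 14% in these data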;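 note: 0% = plate median of compound wells and 100% = 10 µM Aha-Tn7 peptide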
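Assay system: human fibrin DD(E) protein / Input: 2 µM fibrin DD(E) / Benchmarks: high control of 10 µM Aha-Tn7 peptide / Measured by: fluorescence polarization of the labelled Tn7 tracer / Medium: Tris buffer with calcium and detergent, pH 7.8 / Timing: 10 min compound pre-incubation, 3 h probe incubation at room temperature / Repeats: one replicate per compound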
SKN-1 inh = blocks SKN-1 activity in C. elegans; C. elegans VP596 Pgst-4::GFP/RFP ratio, acrylamide-induced, 24 h; inhibition, % at 21.8 µM; hit rate 0.49% among 360,000; AID 624304;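 active = interference check ratio from 0.5 to 1.5 plus GFP to RFP signal ratio inhibition reaching or exceeding a fixed threshold, cut at about 30% in these data, passing the limit was not always enough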
DAGLB inhibitor = blocks human DAGLB lipase activity | AID 504411 | inhibition, % at 5.17 µM | HEK293T DAGLB membrane lysate, EnzChek fluorogenic substrate | hit rate 0.059% among 340,000 | Q8NCG7; in the data active = inhibition above about 34%;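 note: 0% = enzyme with vehicle and 100% = wells lacking enzyme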
Target sequence (Q8NCG7 whole entry, looked up): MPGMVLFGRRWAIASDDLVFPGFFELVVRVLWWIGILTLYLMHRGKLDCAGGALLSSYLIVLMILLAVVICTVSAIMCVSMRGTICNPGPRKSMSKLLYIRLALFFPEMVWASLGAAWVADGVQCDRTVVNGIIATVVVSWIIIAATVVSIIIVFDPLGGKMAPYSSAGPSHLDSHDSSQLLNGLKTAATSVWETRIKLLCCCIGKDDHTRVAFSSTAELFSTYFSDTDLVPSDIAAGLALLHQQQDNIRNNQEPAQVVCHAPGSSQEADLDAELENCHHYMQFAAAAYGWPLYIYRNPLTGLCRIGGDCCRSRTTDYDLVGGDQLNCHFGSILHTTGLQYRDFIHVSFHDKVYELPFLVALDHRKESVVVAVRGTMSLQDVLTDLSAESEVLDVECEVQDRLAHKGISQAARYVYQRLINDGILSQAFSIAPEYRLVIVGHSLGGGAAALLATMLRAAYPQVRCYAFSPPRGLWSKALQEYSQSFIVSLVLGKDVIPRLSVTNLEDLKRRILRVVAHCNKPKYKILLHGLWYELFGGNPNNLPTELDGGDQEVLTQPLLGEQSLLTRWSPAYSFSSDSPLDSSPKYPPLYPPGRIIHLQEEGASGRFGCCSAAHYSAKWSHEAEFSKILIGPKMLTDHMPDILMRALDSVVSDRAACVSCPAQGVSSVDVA
DDE Tn6 FP inh = disrupts Tn6 cyclic peptide binding to fibrin D-Dimer-E complex | P02675 | Fibrin DD(E) TRITC-Tn6 fluorescence polarization displacement | inhibition, % at 8.3 µM | hit rate 0.21% among 370,000 | AID 720509;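 active = inhibition above a per-campaign cutoff: mean of compounds within control limits plus 3 SD, cut at about 15% in these data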;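 note: 0% = median of all compound wells on the plate and 100% = blocking peptide control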
Starred values were filed as active, the others as inactive; nt = not tested or not shown; + = active, no number. This is a sample that favours compounds with a hit; in the whole collection about 0.9% have one here.

SMILES | MT1-MMP act inh | PolyA inhibitor | DDE Tn7 FP inh | SKN-1 inh | DAGLB inhibitor | DDE Tn6 FP inh
CC(=O)Nc1sc(N/N=C/c2ccccc2)nc1-c1ccc(C)cc1 | 2 | 5 | 8 | 8 | -1 | 2
O=C(c1cc(COc2ccc(F)cc2Cl)on1)N1CCCCCC1 | 1 | -28 | 0 | 38* | -2 | 5
CC1CCCCN1Cc1c(O)ccc2c(=O)c(-c3nc4ccccc4s3)c(N)oc12 (centres undefined) | 1 | 22 | 0 | 81* | 2 | -17
CN(Cc1ccccc1)C(=O)OCc1cn(Cc2ccc(C(F)(F)F)cc2)nn1 | nt | nt | 6 | nt | nt | 7
Cn1cc([C@@H]2C[C@H]3CN(Cc4cccc(Cl)c4)C(=O)[C@]34CCCN24)c2ccccc21 | 35 | -7 | -6 | 35* | 0 | -11
Cc1csc(NC(=O)CSc2nnc(-c3ccncc3)o2)n1 | -1 | 14 | 2 | 14 | -1 | 17*
CC(C)N1Cc2nnn(Cc3ccccc3)c2-c2cc(F)ccc2S1(=O)=O | nt | nt | -1 | nt | nt | -4
Nc1nc(NCCO)nc(N2CCCCCC2)c1[N+](=O)[O-] | -3 | 20 | -2 | 7 | 1 | 3
COC(=O)C1=C(C)N=c2s/c(=C/c3cccs3)c(=O)n2C1c1ccc(F)cc1 (centres undefined) | 7 | 26 | -2 | 35* | -7 | -6
O=C(Nc1c(-c2ccc(F)c(F)c2)nc2ncccn12)C1CC1 | nt | nt | 3 | nt | nt | 9
Brc1ccc(-c2nnc(-c3cccnc3)o2)cc1 | 1 | -14 | 2 | 48* | -9 | 10
CCCCNC(=O)C[C@H]1C[C@@]2(C(=O)OC)C(=C[C@H](COCc3ccccc3)O[C@@H]2C)N(Cc2cccc3ccccc23)C1=O | nt | nt | 5 | nt | nt | 4
Cn1c(N=Nc2ccc(N3CCOCC3)cc2)[n+](C)c2ccccc21 | 7 | -11 | -6 | 39* | 3 | 2
Cn1c(=O)c2ncn(CC(=O)Nc3ccc4c5c(cccc35)CC4)c2n(C)c1=O | -21 | -15 | -3 | 42* | -2 | 0
O=C(Nc1ccc(Cl)cn1)c1ccccc1F | 4 | -2 | 0 | 59* | -6 | 4
O=C(N[C@H]1C[C@@H]2O[C@@H](CO)CC[C@@H]2O[C@@H]1CCc1ccc(-c2cccnc2)cc1)c1cccc(F)c1 | nt | nt | 1 | nt | nt | 0
CCC(CC)C(=O)c1c[nH]c(C(=O)NCc2ccccc2OC)c1 | -12 | 5 | 3 | -8 | -1 | -9
Cc1cc(NC(=O)c2ccc(NS(=O)(=O)c3ccccc3F)cc2)no1 | nt | nt | 0 | nt | nt | 2
CCOC(=O)Nc1ccc(C)cc1NC(=O)OCC | -3 | 2 | -8 | 17 | -1 | 1
O=C(Cn1nc(-c2ccccc2)ccc1=O)NCCc1ccccc1F | nt | nt | -6 | nt | nt | -11
CN(C)CCCn1c2c3ccccc3ccc2c2oc(=O)c3ccccc3c21 | -49 | nt | 17* | 6 | 1 | 8
CC(C)(C)CCNc1nc(-c2ccccn2)nnc1-c1ccccc1 | nt | nt | 7 | nt | nt | -4
CNC(=O)c1ccc2snnc2c1 | 0 | -12 | 0 | 10 | 1 | -3
COc1ccccc1C(=O)Nc1ccc2c(c1)nc(CCNC(C)=O)n2C | 9 | 6 | -2 | -1 | 2 | 4
COc1ccc(-c2nn3c(-c4ccco4)nnc3s2)cc1OC | 5 | -5 | -8 | -2 | 2 | 11
SMILES | MT1-MMP act inh | PolyA inhibitor | DDE Tn7 FP inh | SKN-1 inh | DAGLB inhibitor | DDE Tn6 FP inh
Cc1nn(C)c(C)c1S(=O)(=O)N1CCCC(C(=O)NCCc2ccc(Cl)cc2)C1 (centres undefined) | -2 | nt | -8 | 15 | 0 | 2
Cc1ccc(NC(=O)CSc2nnc3ccc(-c4ccncc4)nn23)cc1 | -5 | 4 | 5 | 20 | -1 | -1
COc1ccc(CN2C(=O)CN(S(C)(=O)=O)CC2(C)c2nnnn2C2CCCCC2)cc1 (centres undefined) | nt | nt | -8 | nt | nt | 1
O=C(c1cc(-c2ccc(Cl)cc2)nc2ccccc12)N1CCN(c2ncccn2)CC1 | nt | nt | 4 | nt | nt | 10
CCCNC(=O)c1ccc2snnc2c1 | -2 | 8 | 1 | 36* | 1 | 3
c1ccc(-c2ccc(-c3ccncn3)cc2)cc1 | 0 | -43 | 0 | 56* | -2 | 3
O=C(/C=C/Nc1ccccc1F)c1cccs1 | -5 | 5 | -4 | 85* | -3 | -6
Cc1ncc(C(O)c2ccc(N(C)C)cc2)n1Cc1ccccc1 (centres undefined) | 9 | nt | 6 | 14 | -1 | 9
CCN(CC)CCNc1ncnc2c1sc1nc(N3CCCC3)c3c(c12)CC(C)(C)OC3 | -3 | -7 | -2 | 17 | 1 | -3
CCN1Cc2nnn(CC3CCCCC3)c2-c2ccccc2S1(=O)=O | nt | nt | -4 | nt | nt | -3
Nc1sccc1C(=O)NCc1ccccc1 | 2 | nt | -3 | 39* | nt | -4
CC[C@@H]1CCC[C@@H](O)[C@@H](C)C(=O)O[C@H](C)[C@@H](C)C/C=C(C)/C(OC)=C\C(=O)N(C)C([C@@H](C)CC)C(=O)N(C)[C@@H](C(C)C)C(=O)N(C)[C@@H](COC)C(=O)N2CCC[C@H]2C(=O)N(C)[C@@H](C(C)C)C(=O)N2CCC[C@H]2C(=O)O1 (some centres undefined) | -20 | nt | 2 | 44* | nt | 5
CCOC(=O)c1c(C)oc2c1c(C=NCCC(=O)O)c(O)c1ccccc12 | -19 | 13 | -2 | 37* | -1 | 6
Nc1[nH]c(C(=O)c2ccccc2)c(-c2ccc(Cl)cc2Cl)c1C(=O)c1cccs1 | nt | nt | 0 | nt | nt | 4
CCOC(=O)C(C)C1(O)c2ccccc2-c2ncccc21 (centres undefined) | 6 | 25 | 11 | 37* | -2 | -6
Brc1ccc(-c2nnc(-c3ccco3)o2)cc1 | 1 | 5 | -4 | 81* | -10 | 1
c1ccc(-c2noc(-c3ccc4ccccc4c3)n2)nc1 | 1 | -20 | nt | 42* | -4 | nt
Cc1ccccc1NC(=O)CCC(=O)OCC(=O)c1cccc([N+](=O)[O-])c1 | 1 | 19 | -5 | 37* | 0 | -11
O=C(/C=C/c1ccccc1)Nn1cnnc1 | 1 | -18 | 4 | 35* | 3 | -6
CCOc1ccc(N=Cc2ccc(N(C)C)cc2)c(O)c1 | 5 | nt | nt | 51* | 6 | nt
CCC1(C)Cc2c(C#N)c(N)sc(=S)c2CO1 (centres undefined) | -17 | 9 | -6 | 46* | 1 | 9
